Results taken from PubChem BioAssay AID624268 (The Scripps Research Institute Molecular Screening Center, 2012).
In all, about 360,000 compounds went through this assay and about 1,500 (0.42%) were called active. The full list was thinned out, with actives kept by preference. Values without a mark were called inactive.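 Rule for the calls: active = inhibition above a per-plate cutoff of the control wells' mean inhibition plus 3 SD (cut at about 5.5% in these data); inactive = the rest.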

Each molecule was assayed on methionyl-tRNA synthetase (Trypanosoma brucei brucei) (assay: T. brucei MetRS inhibitors, primary screen, biochemical, luminescence (AID 624268;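 note: 0% = DMSO wells median and 100% = median of wells with control inhibitor compound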)). Conditions: purified T. brucei MetRS, ATP depletion, Kinase-Glo luminescence; at 11.9 µM; hits give high values.
In short: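 Assay system: T. brucei methionyl-tRNA synthetase, purified | Medium: HEPES buffer with MgCl2, KCl, DTT, spermine, BSA, pyrophosphatase | Compound: 11.9 µM single point | Incubation: 15 min enzyme-compound preincubation, 2 h reaction, 10 min detection, 25 °C | Measured by: Kinase-Glo luciferase luminescence reporting remaining unconsumed ATP | Measure: % inhibition normalized to control-well medians | Replication: Singlicate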

Row | Structure (SMILES) | inhibition
1 | O=C(ON=C1CCN(S(=O)(=O)c2ccccc2)CC1)c1ccc(Cl)cc1 | -0.24%
2 | O=S(=O)(NCc1cccnc1)c1ccc(Cl)nc1 | -1.09%
3 | Cc1ccc(C)c(N2C(=O)CS/C2=N\NC(=O)c2ccccc2Cl)c1 | -0.16%
4 | Cc1nn(Cc2ccccc2)c(C)c1C(=O)NCCCN1CCCC1=O | -0.02%
5 | O=C(CSCc1ccc([N+](=O)[O-])cc1)NCCSCc1ccccc1 | -0.21%
6 | O=C1CCCN1CCCNc1ncnc2c1[nH]c1ccccc12 | 37.3% (active)
7 | O=C(CCCN1CCc2[nH]c3ccc(F)cc3c2C1)c1ccc(F)cc1 | 0.35%
8 | CCC(=O)N1CCC(C)(C(=O)Nc2cc(OC)c(OC)c(OC)c2)C1 (stereo not given) | 0.06%
9 | O=C(CSc1nc2ccccc2[nH]1)N/N=C/C=C\c1ccccc1[N+](=O)[O-] | 9.68% (active)
10 | CC/C(O)=C1\C(=O)CC(C)(C)CC1=NCCc1nc2ccccc2[nH]1 | 0.39%
11 | CCN(CC)C(=O)Cn1cc(S(=O)(=O)CC(=O)NCc2ccc3c(c2)OCO3)c2ccccc21 | -0.63%
12 | CC(=O)Nc1cc(-c2cccc(CO)c2)cn2c(-c3cccc(C(F)(F)F)c3)cnc12 | -0.15%
13 | Cn1ccsc1=NC(=O)c1cc(S(=O)(=O)N2CCOCC2)ccc1Cl | 0%
14 | NS(=O)(=O)c1ccc(CCNC(=O)NC2CCCCC2)cc1 | -1.44%
15 | CCOc1ccc(NC(=O)CSc2nc3c(c(=O)n2-c2ccccc2OC)SCC3)cc1 | -0.23%
16 | O=C1CSc2ccc(C(=O)NCc3ccccn3)cc2N1 | -0.41%
17 | C/C(=C\C(=O)c1ccccc1)Nc1cccc(O)c1 | 0.01%
18 | CCCS(=O)(=O)NC(=O)C1(C)CCCN(C(=O)c2ccnc(Cl)c2)C1 (stereo not given) | -0.05%
19 | COc1cccc(NC(=O)CN(C)C(=O)c2cc(C3CC3)nn2-c2ccccc2)c1 | -0.11%
20 | O=C(Cn1c2[n+](c3ccc(C(F)(F)F)cc31)CCCCC2)Nc1c(F)cccc1F | 17.2% (active)

Row | Structure (SMILES) | inhibition
21 | CC(=O)c1ccc(NC(=O)c2ccc(-n3cncn3)c([N+](=O)[O-])c2)cc1 | 36.6% (active)
22 | CC(C)C1C2=C(CC(C)(C)CC2=O)ON1c1ccccc1 (stereo not given) | 0.41%
23 | CN(C)CCn1c(=S)[nH]c2ccc(Cl)cc2c1=O | 0.6%
24 | COC(=O)/C(=C\Nc1ccccc1)NC(=O)c1ccc(Cl)cc1Cl | 43% (active)
25 | CCNS(=O)(=O)c1ccc(NC(=O)c2cncc(Br)c2)cc1 | -0.64%
26 | COC(=O)c1c(CCl)noc1C(=O)NC(C)C | -0.34%
27 | O=C(OCc1nc2ccccc2[nH]1)C1CCCCC1 | 14.4% (active)
28 | CSCC[C@H](NC(=O)NCc1cccs1)C(=O)O | 2.05%
29 | CCCCc1ccc(S(=O)(=O)NC(=O)C2(C)CCN2C(=O)c2c(C)noc2C)cc1 (stereo not given) | -0.38%
30 | COc1cccc(CC2(CO)CCN(Cc3cnc(-c4cccc(C)c4)nc3)CC2)c1 | -0.01%
31 | S=c1[nH]nc(CSCc2ccc(Cl)cc2Cl)n1-c1ccccc1 | 6.2% (active)
32 | O=[N+]([O-])c1ccc(N2CCN(c3ccc(O)cc3)CC2)c(Cl)c1 | 7.21% (active)
33 | O=C(O)c1cc2c(cc1NC(=O)c1c(F)cccc1Cl)OCCCO2 | 0.17%
34 | COc1ccc(CCOC(=O)CNC(=O)c2ccc(Cl)cc2Cl)cc1 | 0.12%
35 | CC(C)(C)n1cnnc1Sc1ccc([N+](=O)[O-])cn1 | -0.07%
36 | Cc1ccc(S(=O)(=O)N(C)C)cc1NC(=O)c1ccc(-n2cncn2)c([N+](=O)[O-])c1 | 41% (active)
37 | O=c1cc(CN2CCCCCCC2)c2c(ccc3ccccc32)o1 | 0.63%
38 | Cc1cc(C)cc(NC(=O)N(C)Cc2ccccc2)c1 | 6.26% (active)
39 | c1ccc(CN=C2Nc3ccccc3CS2)nc1 | 11.2% (active)
40 | CCc1nc(C)cn1S(=O)(=O)c1cc([N+](=O)[O-])ccc1Cl | -0.04%

Row | Structure (SMILES) | inhibition
41 | COc1ccc(CCN2CC(C(=O)OCC(=O)NCc3ccccc3Cl)CC2=O)cc1OC (stereo not given) | 0.43%
42 | O=C(c1ccco1)N1CCN(CC(=O)N(C2CCCCC2)C2CCS(=O)(=O)C2)CC1 (stereo not given) | -0.62%
43 | COc1cccc(NC(=O)N2CCC(NC(=O)C(Cc3cccc(C)c3)NC(C)=O)CC2)c1 (stereo not given) | -0.33%
44 | CCCNC(=O)C1(C)CCN(C(=O)c2ccc(F)cc2Cl)C1 (stereo not given) | -0.42%
45 | CCN(CC(=O)Nc1c(F)cccc1F)C(=O)C1CCC1 | -0.09%
46 | O=C(COC(=O)c1ncc(Cl)c(Cl)c1Cl)NNC(=O)c1ccccc1 | -0.19%
47 | O=C(NCCN1CCOCC1)Nc1cccc(Cl)c1 | 0.46%
48 | N#CC(C(=O)c1ccc(S(=O)(=O)N2CCCCCC2)cc1)c1nc2ccccc2[nH]1 (stereo not given) | -0.41%
49 | CN(C(=O)CSc1nnc(Nc2ccccc2)s1)C1CCS(=O)(=O)C1 (stereo not given) | 6.74% (active)
50 | O=C(Cc1ccc(S(=O)(=O)N2CCOCC2)s1)Nc1ccc(Br)c(C(F)(F)F)c1 | 9.17% (active)
51 | Cc1cc(C(=O)NNC(=O)c2cccc(S(=O)(=O)N3CCOCC3)c2)c2ccccc2n1 | -0.24%
52 | CCOc1ccc(S(=O)(=O)N2CCCCCC2)c2ccccc12 | -0.75%
53 | O=C(NCc1cccnc1)Nc1cccc(NC(=O)NCc2cccnc2)c1F | -1.05%
54 | COCCCNCCOCCOc1ccc(Cl)cc1Br | 1.56%
55 | O=C(COC(=O)CCCSc1nc2ccccc2[nH]1)Nc1ccc(Oc2ccccc2)cc1 | -0.54%
56 | COc1ccc(OC)c(NC(=O)Cn2c(=O)oc3ccccc32)c1 | -0.7%
57 | CCOc1ccc(NC(=O)CC(Cc2ccc(Cl)cc2)C(=O)O)cc1 (stereo not given) | -0.95%
58 | CCCCN1C[C@H](c2ccc(Br)cc2)[C@@H](CC(=O)Nc2ccc(Br)cc2)C1=O | 38.6% (active)
59 | CN(CC(=O)NCc1ccc2c(c1)OCO2)CC(=O)Nc1ccc(F)c(F)c1F | -0.42%
60 | Cn1nc(-c2ccc(Cl)cc2)c2cc(C(=O)NCc3ccco3)sc21 | 2.08%
